These results are taken from ChEMBL document CHEMBL1158431, “Anti-inflammatory cembranolides from the soft coral Lobophytum durum” (2009).

Active and inactive are the calls of the source. The rule behind the calls is not given here.

Experiment [1] concerns RAW264.7. Nature of the experiment: Antiinflammatory activity in LPS-stimulated mouse RAW264.7 cells assessed as iNOS protein expression at 10 uM after 16 hrs by immunoblot analysis relative to control. Particulars: RAW264.7, 16 h. A general note: A western blot detects proteins with antibodies after separation by electrophoresis.
The test system of experiment [2] is Salmonella enterica subsp. enterica. Put plainly: Antibacterial activity against Salmonella enteritidis ATCC 13076 up to 100 ug/disk after 24 hrs by agar well diffusion method. The experiment is classed as functional, organism-based. Particulars: Salmonella enterica subsp. enterica serovar Enteritidis, in the assay text read “paper disk diffusion method” for “agar well diffusion method”. In short, it runs like this:
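S. enteritidis ATCC13076 grown in LB broth 24 h at 37 °C. Broth culture (0.3 mL) mixed into 0.7% LB soft agar and layered over 1.5% LB hard agar. Compound applied to 8 mm paper disks at 2 μg/μL, tested up to 100 μg/disk. Ampicillin (5 μg/μL) and solvent served as controls. Plates incubated 24 h at 37 °C.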
On the technique in general: Agar diffusion results depend on both activity and mobility in agar.

Experiment [3] deals with RAW264.7. Nature of the experiment: Antiinflammatory activity in LPS-stimulated mouse RAW264.7 cells assessed as inhibition of COX2 protein expression at 10 uM after 16 hrs by immunoblot analysis relative to control. The experiment is classed as functional. In short, it runs like this: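 RAW 264.7 macrophages (ATCC TIB-71) stimulated with E. coli LPS (0.01 μg/mL) for 16 h with or without compound. Cells washed in ice-cold PBS, lysed, and spun at 20,000g for 30 min at 4 °C. Equal protein loaded for SDS-PAGE and transferred to PVDF. Blots probed 180 min with anti-iNOS or anti-COX-2 (1:1000) and detected by ECL. Levels expressed relative to LPS-only cells. CAPE 10 µM used as reference.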

Another experiment has as its system Human betaherpesvirus 5. Nature of the experiment: Inhibition of HCMV UL76 encoded endonuclease expressed in Escherichia coli BL21 (DE3)-RIL assessed as inhibition of supercoiled double stranded phi X 174 bacteriophage DNA cleavage after 1 hr by agarose gel electrophoresis. In short, it runs like this: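 Calmodulin-tagged HCMV UL76 endonuclease purified from E. coli BL21-codon DE3-RIL carrying pCBP-UL76. Serially diluted compound incubated with 1 µg CsCl-purified supercoiled dsDNA φX174, reaction buffer and enzyme at 37 °C for 1 h. Products resolved on 1% agarose gel. IC50 is the concentration giving 50% inhibition of substrate cleavage.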

Experiment [4] relates to RAW264.7. Nature of the experiment: Antiinflammatory activity in LPS-stimulated mouse RAW264.7 cells assessed as COX2 protein expression at 10 uM after 16 hrs by immunoblot analysis relative to control. Conditions: RAW264.7, 16 h.

As for `C=C1C(=O)O[C@@H]2[C@@H]1C[C@H](OC(C)=O)[C@@](O)(COC(C)=O)CC/C=C(\C)CC/C=C(\C)[C@H]2O` (relative stereo) [DURUMOLIDE G], in the experiment on RAW264.7 [1], the iNOS protein level (% of LPS control) at 10 µM was 7.3%. Moreover, the inhibition result (in experiment [2]; in the experiment on RAW264.7 [3]; with Human betaherpesvirus 5) was “inactive” each time.

On to `C=C1C(=O)O[C@@H]2[C@@H]1C[C@H](OC(C)=O)[C@@](O)(COC(C)=O)CC/C=C(\C)CC/C=C(\C)[C@H]2OC(C)=O` (relative stereo) [DURUMOLIDE H], for which the iNOS protein level (% of LPS control) at 10 µM with RAW264.7 [1] is 22.6%. The inhibition entry (in experiment [2]; in the experiment on Human betaherpesvirus 5) was “inactive” in each case. For the same compound, in the experiment with RAW264.7 [3], the outcome was inactive.

For the compound `C=C1C(=O)O[C@@H]2[C@@H]1C[C@H]1O[C@]1(COC(C)=O)CC/C=C(\C)[C@@H](O)C/C=C(\C)[C@H]2OC(C)=O` (relative stereo) [DURUMOLIDE I], the iNOS protein level (% of LPS control) at 10 µM in the experiment on RAW264.7 [1] came out at 6.2%. For the same compound, the inhibition entry (in experiment [2]; in the experiment on RAW264.7 [3]; in the experiment on Human betaherpesvirus 5) was “inactive” in each case.

Take `C=C1C(=O)O[C@H]2C(=O)/C(C)=C/CC/C(C)=C/CC[C@@]3(CO)O[C@@H]3C[C@H]12` (relative stereo) [DURUMOLIDE K]: in the experiment with RAW264.7 [1], the iNOS protein level (% of LPS control) at 10 µM came out at 5.7%. Further, the inhibition entry (in experiment [2]; in the experiment with Human betaherpesvirus 5) was “inactive” in each case. Also, the COX-2 protein level (% of LPS control) at 10 µM with RAW264.7 [4] was determined as 71.6%.

Take `C=C1C(=O)O[C@H]2C(=O)/C(C)=C/CC/C(C)=C/CC[C@@]3(C=O)O[C@@H]3C[C@H]12` (relative stereo) [DURUMOLIDE L]: in the experiment with RAW264.7 [1], the iNOS protein level (% of LPS control) at 10 µM was found to be 1.2%. Moreover, the inhibition entry (in experiment [2]; in the experiment on RAW264.7 [3]; in the experiment with Human betaherpesvirus 5) was “inactive” each time.

Regarding `O=C(/C=C/c1ccc(O)c(O)c1)OCCc1ccccc1` [CAFFEIC ACID PHENETHYL ESTER], the iNOS protein level (% of LPS control) at 10 µM in the experiment with RAW264.7 [1] was determined as 1.5%. For the same compound, in the experiment on RAW264.7 [4], the COX-2 protein level (% of LPS control) at 10 µM came out at 70.2%.

As for `C=C1C(=O)O[C@H]2C/C(C)=C/CC/C(C)=C/CC[C@](O)(COC(C)=O)[C@@H](O)C[C@H]12` [DURUMOLIDE F], in the experiment with RAW264.7 [1], the iNOS protein level (% of LPS control) at 10 µM came out at 0.8%. In addition, the inhibition result (in experiment [2]; with Human betaherpesvirus 5) was “inactive” throughout. For the same compound, in the experiment with RAW264.7 [4], the COX-2 protein level (% of LPS control) at 10 µM amounted to 47.8%.

Regarding `C=C1C(=O)O[C@@H]2[C@@H]1C[C@H]1O[C@]1(C)CC/C=C(\C)CC/C=C(\C)[C@H]2O` [DURUMOLIDE J], the iNOS protein level (% of LPS control) at 10 µM in the experiment with RAW264.7 [1] worked out at 0.1%. The inhibition result (in experiment [2]; in the experiment on RAW264.7 [3]; in the experiment with Human betaherpesvirus 5) was “inactive” in each case.

Consider `C=C1C(=O)O[C@H]2C/C(C)=C/CC/C(C)=C/CC[C@@]3(CO)O[C@@H]3C[C@H]12` [SINULAROLIDE D], for which the iNOS protein level (% of LPS control) at 10 µM in the experiment with RAW264.7 [1] came out at 2.2%. Further, the inhibition entry (in experiment [2]; in the experiment with RAW264.7 [3]; in the experiment on Human betaherpesvirus 5) was “inactive” throughout.
